Measured values from ChEMBL document CHEMBL4261600 (Eur J Med Chem, 2018).

Tests used:
[1] = biological target: cAMP-dependent protein kinase catalytic subunit beta (Homo sapiens) (UniProt P22694); experiment: Binding affinity to wild-type human full length PKAC-beta (M1 to F351 residues) expressed in bacterial expression system assessed as remaining unbound target protein level at 1000 nM by Kinomescan method relative to control
Procedure, shortened: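 Profiled in a KINOMEscan binding panel with the inhibitor at a single concentration of 1 μM. Binding to each kinase was read out as percent of control, relative to a DMSO control. Strong binders were defined as those with a percent control value below 1.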

[2] = biological target: SRSF protein kinase 1 (Homo sapiens) (UniProt Q96SB4); experiment: Binding affinity to wild-type human full length SRPK1 (M1 to S655 residues) expressed in bacterial expression system assessed as remaining unbound target protein level at 1000 nM by Kinomescan method relative to control
Procedure, shortened: (§1)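 KINOMEscan competition binding profile across a panel of 468 kinases and mutants, with the inhibitor tested at a single concentration of 1 μM. Binding is reported as percent of control, meaning signal relative to a DMSO control.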

[3] = biological target: Casein kinase I isoform epsilon (Homo sapiens) (UniProt P49674); experiment: Binding affinity to wild-type human full length CSNK1E (M1 to K416 residues) expressed in bacterial expression system assessed as remaining unbound target protein level at 1000 nM by Kinomescan method relative to control
Procedure, shortened: (§2)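 Single-point competition binding screen across a panel of 468 kinases and mutants, with the inhibitor at 1 μM. Binding is read out as percent of a DMSO control, and targets below 1 percent control were classed as strong binders.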

[4] = biological target: Mitogen-activated protein kinase kinase kinase kinase 3 (Homo sapiens) (UniProt Q8IVH8); experiment: Binding affinity to wild-type human partial length MAP4K3 (M1 to D301 residues) expressed in bacterial expression system assessed as remaining unbound target protein level at 1000 nM by Kinomescan method relative to control
Mitogen-activated protein kinase kinase kinase kinase 3 (Homo sapiens), sequence (Q8IVH8 whole entry, the tested form may be a part): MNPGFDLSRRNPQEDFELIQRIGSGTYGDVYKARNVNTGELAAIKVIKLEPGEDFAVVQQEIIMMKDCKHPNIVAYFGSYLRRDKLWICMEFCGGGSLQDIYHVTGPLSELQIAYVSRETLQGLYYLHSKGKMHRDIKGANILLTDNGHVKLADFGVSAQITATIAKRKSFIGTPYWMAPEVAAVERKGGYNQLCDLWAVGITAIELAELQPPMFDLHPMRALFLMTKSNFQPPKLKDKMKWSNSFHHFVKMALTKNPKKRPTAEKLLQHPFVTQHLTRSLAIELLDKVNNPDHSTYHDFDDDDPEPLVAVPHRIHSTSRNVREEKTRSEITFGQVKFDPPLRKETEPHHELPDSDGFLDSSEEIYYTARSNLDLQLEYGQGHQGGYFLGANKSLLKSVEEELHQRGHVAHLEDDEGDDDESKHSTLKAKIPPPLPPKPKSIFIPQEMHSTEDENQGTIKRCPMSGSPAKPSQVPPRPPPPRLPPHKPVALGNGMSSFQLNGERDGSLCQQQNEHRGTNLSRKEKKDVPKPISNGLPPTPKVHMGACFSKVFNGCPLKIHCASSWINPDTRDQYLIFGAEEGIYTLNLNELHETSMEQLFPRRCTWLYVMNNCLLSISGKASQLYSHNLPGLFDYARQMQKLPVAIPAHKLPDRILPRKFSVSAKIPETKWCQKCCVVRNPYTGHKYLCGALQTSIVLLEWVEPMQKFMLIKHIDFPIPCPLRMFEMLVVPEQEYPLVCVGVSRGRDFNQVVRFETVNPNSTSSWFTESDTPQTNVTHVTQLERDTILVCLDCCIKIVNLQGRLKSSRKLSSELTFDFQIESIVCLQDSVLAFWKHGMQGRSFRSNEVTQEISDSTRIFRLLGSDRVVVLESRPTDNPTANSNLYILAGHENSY

[5] = biological target: Serine/threonine-protein kinase 36 (Homo sapiens) (UniProt Q9NRP7); experiment: Binding affinity to wild-type human partial length STK36 (M1 to T271 residues) expressed in bacterial expression system assessed as remaining unbound target protein level at 1000 nM by Kinomescan method relative to control
[6] = biological target: Serine/threonine-protein kinase 17A (Homo sapiens) (UniProt Q9UEE5); experiment: Binding affinity to wild-type human partial length DRAK1 (R32 to E363 residues) expressed in bacterial expression system assessed as remaining unbound target protein level at 1000 nM by Kinomescan method relative to control
[7] = biological target: Cyclin-dependent kinase-like 2 (Homo sapiens) (UniProt Q92772); experiment: Binding affinity to wild-type human partial length CDKL2 (M1 to D327 residues) expressed in bacterial expression system assessed as remaining unbound target protein level at 1000 nM by Kinomescan method relative to control; procedure, shortened: as §1
Cyclin-dependent kinase-like 2 (Homo sapiens), sequence (Q92772 whole entry, the tested form may be a part): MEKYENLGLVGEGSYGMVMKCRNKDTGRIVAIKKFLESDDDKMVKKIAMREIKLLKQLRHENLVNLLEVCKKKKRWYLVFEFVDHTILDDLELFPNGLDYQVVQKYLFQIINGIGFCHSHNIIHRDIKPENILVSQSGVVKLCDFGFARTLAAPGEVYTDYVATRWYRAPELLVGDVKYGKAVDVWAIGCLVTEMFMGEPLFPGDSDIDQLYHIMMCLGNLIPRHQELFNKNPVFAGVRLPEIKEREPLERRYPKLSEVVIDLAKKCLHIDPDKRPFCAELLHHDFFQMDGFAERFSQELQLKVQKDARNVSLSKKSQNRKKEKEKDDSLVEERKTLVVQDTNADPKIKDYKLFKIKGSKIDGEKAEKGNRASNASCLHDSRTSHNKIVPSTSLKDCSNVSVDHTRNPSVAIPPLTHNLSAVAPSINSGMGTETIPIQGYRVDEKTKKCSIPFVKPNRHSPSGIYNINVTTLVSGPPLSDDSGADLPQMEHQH

[8] = tested on: Tyrosine-protein kinase ABL1 (Homo sapiens), P00519 [T315I]; experiment: Binding affinity to human non-phosphorylated ABL1 T315I mutant (S229 to K512 residues) expressed in mammalian expression system assessed as remaining unbound target protein level at 1000 nM by Kinomescan method relative to control
Procedure, shortened: (§3)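 KINOMEscan competition-binding profiling across the panel of 468 kinases and mutants, with inhibitor tested at 1 μM. Binding is expressed as percent of control, with DMSO as the reference control.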

[9] = tested on: Serine/threonine-protein kinase B-raf (Homo sapiens), P15056 [V600E]; experiment: Binding affinity to human partial length BRAF V600E mutant (S429 to E741 residues) expressed in mammalian expression system assessed as remaining unbound target protein level at 1000 nM by Kinomescan method relative to control; procedure, shortened: as §3
Serine/threonine-protein kinase B-raf (Homo sapiens), P15056 [V600E], sequence (P15056 whole entry V600E, the tested form may be a part): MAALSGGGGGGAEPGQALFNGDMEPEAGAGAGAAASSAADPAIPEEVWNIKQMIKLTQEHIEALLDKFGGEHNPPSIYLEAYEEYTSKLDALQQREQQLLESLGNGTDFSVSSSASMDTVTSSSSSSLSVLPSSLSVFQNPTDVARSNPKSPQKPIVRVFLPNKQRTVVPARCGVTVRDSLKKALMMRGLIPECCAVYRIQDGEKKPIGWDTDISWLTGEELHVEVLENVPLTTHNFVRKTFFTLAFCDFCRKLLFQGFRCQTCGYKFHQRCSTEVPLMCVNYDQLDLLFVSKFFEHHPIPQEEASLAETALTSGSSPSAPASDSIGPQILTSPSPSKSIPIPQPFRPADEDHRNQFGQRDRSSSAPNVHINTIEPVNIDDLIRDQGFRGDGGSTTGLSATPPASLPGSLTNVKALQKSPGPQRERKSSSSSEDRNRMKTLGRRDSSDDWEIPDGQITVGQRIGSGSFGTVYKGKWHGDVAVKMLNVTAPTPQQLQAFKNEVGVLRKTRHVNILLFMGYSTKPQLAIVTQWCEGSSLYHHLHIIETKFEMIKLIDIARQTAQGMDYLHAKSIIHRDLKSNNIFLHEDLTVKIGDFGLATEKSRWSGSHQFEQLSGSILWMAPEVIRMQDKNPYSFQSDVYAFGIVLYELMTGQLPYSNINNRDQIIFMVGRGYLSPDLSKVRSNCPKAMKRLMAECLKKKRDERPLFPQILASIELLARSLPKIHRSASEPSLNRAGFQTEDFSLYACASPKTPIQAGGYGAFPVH

[10] = biological target: Glycogen synthase kinase-3 beta (Homo sapiens) (UniProt P49841); experiment: Binding affinity to wild-type human full length GSK3B (M1 to T433 residues) expressed in mammalian expression system assessed as remaining unbound target protein level at 1000 nM by Kinomescan method relative to control; procedure, shortened: as §2
[11] = biological target: Maternal embryonic leucine zipper kinase (Homo sapiens) (UniProt Q14680); experiment: Binding affinity to wild-type human full length MELK (M1 to V651 residues) expressed in bacterial expression system assessed as remaining unbound target protein level at 1000 nM by Kinomescan method relative to control; procedure, shortened: as §2
Maternal embryonic leucine zipper kinase (Homo sapiens), sequence (Q14680 whole entry, looked up, the tested form may be a part): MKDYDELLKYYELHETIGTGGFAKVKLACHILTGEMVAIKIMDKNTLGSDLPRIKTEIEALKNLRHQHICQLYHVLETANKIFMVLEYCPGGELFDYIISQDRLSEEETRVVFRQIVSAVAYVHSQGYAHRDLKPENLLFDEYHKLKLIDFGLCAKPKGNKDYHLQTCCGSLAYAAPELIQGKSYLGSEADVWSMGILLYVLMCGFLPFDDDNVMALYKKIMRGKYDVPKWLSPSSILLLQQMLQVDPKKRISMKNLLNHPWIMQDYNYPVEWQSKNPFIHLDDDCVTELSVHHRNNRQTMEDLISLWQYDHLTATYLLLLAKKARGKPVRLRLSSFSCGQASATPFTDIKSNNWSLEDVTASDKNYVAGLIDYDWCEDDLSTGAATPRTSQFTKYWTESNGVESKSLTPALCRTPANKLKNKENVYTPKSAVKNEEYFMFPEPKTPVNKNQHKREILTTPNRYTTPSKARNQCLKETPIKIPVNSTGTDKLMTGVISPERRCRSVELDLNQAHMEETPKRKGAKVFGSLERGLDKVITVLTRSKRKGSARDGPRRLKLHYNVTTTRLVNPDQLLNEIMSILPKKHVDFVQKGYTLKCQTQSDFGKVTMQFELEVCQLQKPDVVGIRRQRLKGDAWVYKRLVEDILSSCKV

[12] = biological target: Mitogen-activated protein kinase 9 (Homo sapiens) (UniProt P45984); experiment: Binding affinity to wild-type human full length JNK2 (M1 to Q382 residues) expressed in mammalian expression system assessed as remaining unbound target protein level at 1000 nM by Kinomescan method relative to control; procedure, shortened: as §1
[13] = biological target: Serine/threonine-protein kinase SBK1 (Homo sapiens) (UniProt Q52WX2); experiment: Binding affinity to wild-type human partial length SBK1 (P23 to P348 residues) expressed in mammalian expression system assessed as remaining unbound target protein level at 1000 nM by Kinomescan method relative to control
[14] = biological target: Tyrosine-protein kinase BTK (Homo sapiens) (UniProt Q06187); experiment: Binding affinity to wild-type human full length BTK (M1 to S659 residues) expressed in mammalian expression system assessed as remaining unbound target protein level at 1000 nM by Kinomescan method relative to control; procedure, shortened: as §2
[15] = biological target: Serine/threonine-protein kinase MARK1 (Homo sapiens) (UniProt Q9P0L2); experiment: Binding affinity to wild-type human partial length MARK1 (Q30 to T341 residues) expressed in bacterial expression system assessed as remaining unbound target protein level at 1000 nM by Kinomescan method relative to control
Serine/threonine-protein kinase MARK1 (Homo sapiens), sequence (Q9P0L2 whole entry, looked up, the tested form may be a part): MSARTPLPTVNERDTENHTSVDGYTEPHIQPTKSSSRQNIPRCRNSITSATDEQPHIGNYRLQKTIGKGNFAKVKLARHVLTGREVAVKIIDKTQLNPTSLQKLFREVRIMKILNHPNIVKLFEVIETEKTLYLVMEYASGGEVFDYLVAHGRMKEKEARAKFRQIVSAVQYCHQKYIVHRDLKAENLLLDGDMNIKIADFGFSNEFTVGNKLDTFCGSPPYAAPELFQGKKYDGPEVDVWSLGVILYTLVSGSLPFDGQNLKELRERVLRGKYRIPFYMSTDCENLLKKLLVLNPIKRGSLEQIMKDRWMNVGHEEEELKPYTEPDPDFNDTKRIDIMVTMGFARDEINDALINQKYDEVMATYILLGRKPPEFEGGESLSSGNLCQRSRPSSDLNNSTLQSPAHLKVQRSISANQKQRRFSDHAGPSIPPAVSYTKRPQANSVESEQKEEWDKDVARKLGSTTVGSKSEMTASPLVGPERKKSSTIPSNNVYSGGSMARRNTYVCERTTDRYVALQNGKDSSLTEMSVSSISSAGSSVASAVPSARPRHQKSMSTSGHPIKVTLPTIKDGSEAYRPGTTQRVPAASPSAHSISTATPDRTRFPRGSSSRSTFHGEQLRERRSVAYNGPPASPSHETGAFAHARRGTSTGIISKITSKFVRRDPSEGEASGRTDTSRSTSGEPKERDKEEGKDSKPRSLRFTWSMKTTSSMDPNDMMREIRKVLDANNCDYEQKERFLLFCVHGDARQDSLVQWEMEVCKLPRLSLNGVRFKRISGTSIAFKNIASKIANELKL
Procedure, shortened: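 KINOMEscan binding panel of 468 kinases/mutants. Inhibitor was tested at a single concentration of 1 μM. Binding is reported as percent of control, defined relative to a DMSO control.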

[16] = Half life in Sprague-Dawley rat at 3 mg/kg, iv by LC-MS/MS analysis; type: ADME, organism-based; details: in vivo
[17] = biological target: Cyclin-dependent kinase 5/CDK5 activator 1 (Homo sapiens, UniProt Q00535); experiment: Inhibition of recombinant full length His/GST-tagged human CDK5/p25 expressed in baculovirus expression system
Cyclin-dependent kinase 5/CDK5 activator 1, sequence (Q00535 whole entry, the tested form may be a part): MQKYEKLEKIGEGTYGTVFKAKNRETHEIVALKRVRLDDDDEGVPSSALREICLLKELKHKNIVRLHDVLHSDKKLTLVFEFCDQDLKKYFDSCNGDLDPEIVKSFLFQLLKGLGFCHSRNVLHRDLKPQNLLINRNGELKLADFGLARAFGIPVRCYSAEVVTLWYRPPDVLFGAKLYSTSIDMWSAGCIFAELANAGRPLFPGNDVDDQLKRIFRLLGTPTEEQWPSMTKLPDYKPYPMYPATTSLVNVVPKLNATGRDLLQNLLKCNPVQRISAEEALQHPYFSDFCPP
Cyclin-dependent kinase 5/CDK5 activator 1, sequence (Q15078 whole entry, further chain, the tested form may be a part): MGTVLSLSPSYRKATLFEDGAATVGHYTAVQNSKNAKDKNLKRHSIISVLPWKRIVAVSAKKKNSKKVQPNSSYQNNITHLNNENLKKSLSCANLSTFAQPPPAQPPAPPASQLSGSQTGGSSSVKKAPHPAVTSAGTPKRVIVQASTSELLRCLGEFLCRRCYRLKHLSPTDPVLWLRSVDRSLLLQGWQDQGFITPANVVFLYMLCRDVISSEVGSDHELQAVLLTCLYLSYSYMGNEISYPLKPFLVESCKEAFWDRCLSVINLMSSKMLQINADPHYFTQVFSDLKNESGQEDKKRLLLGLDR

[18] = biological target: Tyrosine-protein kinase Fgr (Homo sapiens) (UniProt P09769); experiment: Binding affinity to wild-type human partial length FGR (L233 to T529 residues) expressed in bacterial expression system assessed as remaining unbound target protein level at 1000 nM by Kinomescan method relative to control
[19] = biological target: LIM domain kinase 1 (Homo sapiens) (UniProt P53667); experiment: Binding affinity to wild-type human full length LIMK1 (M1 to D647 residues) expressed in bacterial expression system assessed as remaining unbound target protein level at 1000 nM by Kinomescan method relative to control; procedure, shortened: as §2
[20] = biological target: Fibroblast growth factor receptor 4 (Homo sapiens) (UniProt P22455); experiment: Binding affinity to wild-type human partial length FGFR4 (G402 to E713 residues) expressed in bacterial expression system assessed as remaining unbound target protein level at 1000 nM by Kinomescan method relative to control
Fibroblast growth factor receptor 4 (Homo sapiens), sequence (P22455 22-802 limits assumed): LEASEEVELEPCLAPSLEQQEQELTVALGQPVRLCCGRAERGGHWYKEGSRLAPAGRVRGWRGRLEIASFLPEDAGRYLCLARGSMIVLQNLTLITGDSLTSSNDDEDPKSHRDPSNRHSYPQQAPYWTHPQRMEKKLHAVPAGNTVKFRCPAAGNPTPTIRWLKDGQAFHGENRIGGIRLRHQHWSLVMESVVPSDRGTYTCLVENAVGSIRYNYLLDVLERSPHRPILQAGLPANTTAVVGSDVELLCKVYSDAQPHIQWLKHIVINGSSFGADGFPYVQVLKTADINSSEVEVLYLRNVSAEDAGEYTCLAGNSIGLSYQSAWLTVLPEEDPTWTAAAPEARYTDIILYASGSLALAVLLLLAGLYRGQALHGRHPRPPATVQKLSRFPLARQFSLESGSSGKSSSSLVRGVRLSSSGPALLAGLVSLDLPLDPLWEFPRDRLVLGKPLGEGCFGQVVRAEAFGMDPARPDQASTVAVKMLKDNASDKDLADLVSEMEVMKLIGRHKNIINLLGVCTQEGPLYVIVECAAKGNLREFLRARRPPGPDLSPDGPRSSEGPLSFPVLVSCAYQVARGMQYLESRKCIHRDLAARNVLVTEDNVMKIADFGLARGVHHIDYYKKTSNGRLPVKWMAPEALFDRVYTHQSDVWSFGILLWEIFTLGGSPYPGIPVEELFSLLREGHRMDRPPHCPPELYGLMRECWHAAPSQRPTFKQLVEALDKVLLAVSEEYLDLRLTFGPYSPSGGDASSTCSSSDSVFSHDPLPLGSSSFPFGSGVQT

[21] = biological target: Mitogen-activated protein kinase 8 (Homo sapiens) (UniProt P45983); experiment: Binding affinity to wild-type human full length JNK1 (M1 to Q384 residues) expressed in mammalian expression system assessed as remaining unbound target protein level at 1000 nM by Kinomescan method relative to control; procedure, shortened: as §1

Compound `COCCN[C@H]1CC[C@H](Nc2cc(-c3csc(NCC4(C#N)CCOCC4)n3)c(Cl)cn2)CC1` has an Activity [1] of 92%, an Activity [2] of 66% and an Activity [3] of 87%. It also gave an Activity [4] of 100%, an Activity [5] of 83% and an Activity [6] of 100%. For the same compound, the Activity [7] was 63%, the Activity [8] was 100% and the Activity [9] was 91%. For the same compound, the Activity [10] was 98%, the Activity [11] was 75% and the Activity [12] was 8.2%. For the same compound, the Activity [13] was 75%, the Activity [14] was 100% and the Activity [15] was 91%. It also gave a half-life [16] of 6.8 h, an IC50 [17] of 4.64 µM and an Activity [18] of 90%. It also gave an Activity [19] of 90%, an Activity [20] of 100% and an Activity [21] of 4.8%.
